Measurements published in ChEMBL document CHEMBL4673226, “Development of 5-Aminopyrazole-4-carboxamide-based Bumped-Kinase Inhibitors for Cryptosporidiosis Therapy” (J Med Chem, 2019).
Activity calls are given as the source filed them. The calls are words filed in the database; no cut-off is given here.

What was measured:
[1] = Clearance in mouse at 25 mg/kg, po; type: ADME, organism-based; conditions: in vivo
[2] = tested on: HepG2; assay: Toxicity in human HepG2 cells; type: cell-based
[3] = Protein binding in human plasma by dialysis method
[4] = Toxicity in mouse assessed as effect on serum chemistry parameters at 150 to 300 mg/kg, po QD for 7 days; type: organism-based; conditions: in vivo, 168 h, dose 150-300 mg/kg, time 7 day
[5] = Toxicity in mouse assessed as effect on organ parameters at 150 to 300 mg/kg, po QD for 7 days by histological analysis; type: organism-based; conditions: in vivo, 168 h, dose 150-300 mg/kg, time 7 day
[6] = AUC in mouse at 25 mg/kg, po; type: ADME, organism-based; set-up: dose 25 mg/kg; conditions: in vivo
[7] = tested on: Cryptosporidium parvum; assay: Antimicrobial activity against nano-luciferase-expressing Cryptosporidium parvum infected in IFN-gamma KO B6.129S7-Ifngtm1Ts/J mouse assessed as log reduction of infection at 120 mg/kg, po QD for 5 days beginning on day 6 post infection relative untreated control; type: functional, organism-based; conditions: time 5.0 day
[8] = tested on: Cryptosporidium parvum; assay: Antimicrobial activity against nano-luciferase-expressing Cryptosporidium parvum infected in IFN-gamma KO B6.129S7-Ifngtm1Ts/J mouse assessed as log reduction of infection at 60 mg/kg, po BID for 5 days beginning on day 6 post infection relative untreated control; type: functional; conditions: time 5 day
[9] = mouse, in vivo, po, 30 mg/kg, 168 h
[10] = tested on: Cryptosporidium parvum; assay: Antimicrobial activity against nano-luciferase-expressing Cryptosporidium parvum infected in IFN-gamma KO B6.129S7-Ifngtm1Ts/J mouse assessed as log reduction of infection at 30 mg/kg, po BID for 5 days beginning on day 6 post infection relative untreated control; type: functional, organism-based; conditions: time 5.0 day
[11] = tested on: Cryptosporidium parvum; assay: Antimicrobial activity against nano-luciferase-expressing Cryptosporidium parvum infected in IFN-gamma KO B6.129S7-Ifngtm1Ts/J mouse assessed as log reduction of infection at 15 mg/kg, po BID for 5 days beginning on day 6 post infection relative untreated control; type: functional, organism-based; conditions: time 5.0 day
[12] = Toxicity in mouse at 150 to 600 mg/kg, po; type: organism-based; conditions: in vivo, dose 150-600 mg/kg
Method in brief: (§1)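 Escalating single oral doses were given to mice until toxicity signs appeared. Regimens were 100, 150, 200 and 250 mg/kg, and 150, 200, 300, 400 and 600 mg/kg. Escalation was limited by solubility in the dosing solution.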

[13] = target: Proto-oncogene tyrosine-protein kinase Src (Homo sapiens, UniProt P12931); assay: Inhibition of SRC (unknown origin); type: ADME
[14] = Toxicity in human CRL-8155 cells; type: cell-based
[15] = tested on: Cryptosporidium parvum; assay: Antimicrobial activity against nano-luciferase-expressing Cryptosporidium parvum infected in IFN-gamma KO B6.129S7-Ifngtm1Ts/J mouse assessed as log reduction of infection at 5 mg/kg, po BID for 5 days beginning on day 6 post infection relative untreated control; type: functional, organism-based; conditions: time 5.0 day
[16] = Protein binding in mouse plasma by dialysis method
[17] = Toxicity in mouse assessed as induction of distress at 150 to 600 mg/kg, po; type: organism-based; conditions: in vivo, dose 150-600 mg/kg; method in brief: as §1
[18] = Toxicity in mouse assessed as effect on CBC parameters at 150 to 300 mg/kg, po QD for 7 days; type: organism-based; conditions: in vivo, 168 h, dose 150-300 mg/kg, time 7 day
[19] = Inhibition of Cryptosporidium parvum CDPK1 assessed as reduction in ATP consumption using BioSyntide-2 substrate incubated for 90 mins by luciferase reporter gene assay
[20] = Toxicity in mouse at 150 to 300 mg/kg, po QD for 7 days; type: organism-based; conditions: in vivo, 168 h, dose 150-300 mg/kg, time 7 day
[21] = tested on: Cryptosporidium parvum; assay: Antimicrobial activity against nano-luciferase-expressing Cryptosporidium parvum infected in IFN-gamma KO B6.129S7-Ifngtm1Ts/J mouse assessed as log reduction of infection at 60 mg/kg, po QD for 5 days beginning on day 6 post infection relative untreated control; conditions: time 5.0 day
[22] = Cardiotoxicity in rat; type: toxicity

Chain of Proto-oncogene tyrosine-protein kinase Src (P12931 2-536 limits assumed): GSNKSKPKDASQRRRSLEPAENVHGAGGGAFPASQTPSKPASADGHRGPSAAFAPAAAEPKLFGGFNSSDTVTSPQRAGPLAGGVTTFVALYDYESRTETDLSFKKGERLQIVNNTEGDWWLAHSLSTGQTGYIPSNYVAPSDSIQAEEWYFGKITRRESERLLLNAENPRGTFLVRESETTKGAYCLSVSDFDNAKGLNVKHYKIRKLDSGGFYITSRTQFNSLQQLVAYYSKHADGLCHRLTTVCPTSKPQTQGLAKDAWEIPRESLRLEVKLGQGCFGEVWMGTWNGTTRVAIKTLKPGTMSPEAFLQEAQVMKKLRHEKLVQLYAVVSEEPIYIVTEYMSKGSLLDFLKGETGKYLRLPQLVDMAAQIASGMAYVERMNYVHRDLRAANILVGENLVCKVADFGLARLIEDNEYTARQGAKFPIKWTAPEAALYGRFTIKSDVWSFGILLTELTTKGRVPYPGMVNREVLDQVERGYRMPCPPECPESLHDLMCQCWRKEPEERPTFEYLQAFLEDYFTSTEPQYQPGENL

For `CCOc1ccc2cc(-c3nn(C(C)(C)CCO)c(N)c3C(N)=O)ccc2c1`, the CL/F [1] was 11.1 mL/min, the Activity [2] was “Non-Toxic” and the PPB [3] was 99%. The Activity [4] was “Non-Toxic”, the Activity [5] was “Non-Toxic” and the AUC [6] was 144.5 µmol·min/L. For the same molecule, the Activity [7] was “Active”, the log reduction [8] was 3.37 and the Cmax [9] was 510 nM. The Activity [10] was “Active”, the Activity [11] was “inactive” and the Activity [12] was “Non-Toxic”. For the same molecule, the IC50 [13] was > 10000 nM, the Activity [14] was “Non-Toxic” and the Activity [15] was “inactive”. The PPB [16] was 94%, the Activity [17] was “Non-Toxic” and the Activity [18] was “Non-Toxic”. The IC50 [19] was 2.5 nM, the Activity [20] was “Non-Toxic” and the Activity [21] was “inactive”.
In the case of `CCOc1ccc2cc(-c3nn(C(C)(C)C)c(N)c3C(N)=O)cnc2c1`, the Activity [22] is reported as “Toxic”.
